LMPTP block: LMPTP phosphatase inhibitors, primary screen, biochemical, fluorescence intensity, uHTS. Low molecular weight phosphotyrosine protein phosphatase (Homo sapiens), P24666. AID 651560, 2012. recombinant LMPTP-A, OMFP fluorogenic substrate. actives 0.22% (n = 360,000). inhibition, % at 20 µM;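 active means compounds that cut the enzyme signal by at least half of the control window in the single-dose screen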;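 further: plate controls were DMSO wells with enzyme plus substrate for no effect and substrate without enzyme for full effect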
Target sequence (P24666 whole entry, looked up): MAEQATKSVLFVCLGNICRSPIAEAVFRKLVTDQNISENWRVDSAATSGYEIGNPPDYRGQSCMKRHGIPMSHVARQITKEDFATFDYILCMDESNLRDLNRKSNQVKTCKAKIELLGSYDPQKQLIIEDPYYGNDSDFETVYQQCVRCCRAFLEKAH
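Material: LMPTP-A; amount: 0.625 nM enzyme; doses: single 20 µM dose; times: reaction 50 min, room temperature, dark; technique: fluorescence intensity of OMFP turnover product; benchmarks: no-enzyme and uninhibited controls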
STEP inh: STEP phosphatase inhibitors, primary screen, biochemical, fluorescence intensity, uHTS; Tyrosine-protein phosphatase non-receptor type 5 (Homo sapiens), P54829; recombinant STEP, OMFP fluorogenic substrate; inhibition, % at 20 µM; actives 0.25% (n = 360,000); AID 588621, 2011;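 active means inhibition at 20 µM, scaled per plate between control wells, above about 37%, limit read from the data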;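 further: 0% = DMSO with enzyme and substrate and 100% = substrate only without enzyme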
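System: STEP phosphatase, cell-free reaction; Buffer or medium: Bis-Tris pH 6.0 buffer with DTT, detergent; Incubation: 20 min at room temperature, dark; Measured by: fluorescence, 480/540 nm.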
Scp1 inh: Scp-1 phosphatase inhibitors, primary screen, biochemical, colorimetric, uHTS; AID 493091, 2011; Recombinant Scp1, phosphopeptide, malachite green phosphate absorbance; inhibition, % at 20 µM; actives 0.88% (n = 340,000);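 active means inhibition above about 50% at 20 µM, limit read from the data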;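 further: plate controls were DMSO wells with enzyme for no effect and wells lacking enzyme for full effect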
Target sequence (Q9GZU7 76-261 limits assumed): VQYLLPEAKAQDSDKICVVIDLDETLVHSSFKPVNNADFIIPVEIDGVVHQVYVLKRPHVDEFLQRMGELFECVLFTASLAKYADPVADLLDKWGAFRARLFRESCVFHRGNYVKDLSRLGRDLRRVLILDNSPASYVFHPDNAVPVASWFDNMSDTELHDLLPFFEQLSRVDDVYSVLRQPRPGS
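Incubation: 45 min enzyme reaction at room temperature / System: truncated SCP-1 phosphatase (76-261aa) / Reagent: Phospho 17-mer peptide substrate / Buffer or medium: Acidic Tris acetate buffer with magnesium and detergent / Signal: absorbance at 630 nm / Doses: one concentration, 20 µM, with 1.0% DMSO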
DNMT1 block: human DNMT1 methyltransferase inhibitors, primary screen, biochemical, molecular beacon, fluorescence, HinP1I cleavage, uHTS | inhibition (reported as % activation of signal), % at 10 µM | actives 0.83% (n = 360,000) | AID 588458, 2011; in the data active means inhibition above about 50%
SUMO1 PPI mod: modulators of SUMO1 protein-protein interactions, primary screen, biochemical, uHTS; Small ubiquitin-related modifier 1 (Homo sapiens), P63165; SUMO1 binding to a labelled peptide, TR-FRET, 1 h; inhibition, % at 20 µM; actives 0.33% (n = 360,000); in the data active means inhibition above about 37%
Starred values were filed as active, the others as inactive; i = inactive; . = no result given; + = active, no number; ! = repeats disagree. Most compounds without a hit are left out; they make up all but 1.8% or so of the library.

SMILES	LMPTP block	STEP inh	Scp1 inh	DNMT1 block	SUMO1 PPI mod
CN(C)CCNc1ccc2nnn3c4ccc(O)cc4c(=O)c1c23	-2	-1	-13	53*	-93
CN(Cc1ccco1)C(=O)CSc1nc(C2CC2)n(-c2ccccc2)n1	1	-2	7	1	12
Cc1nc(S/C(=C/c2ccc(-c3cc(Cl)ccc3C)o2)C(=O)O)n[nH]1	3	3	17	-2	69*
CCC(=O)OC1(C)C(=O)C2=COC(c3ccc(OC)cc3)=CC2=C(Br)C1=O (configuration not stated)	4	-1	-7	-4	50*
CCN(CC)C1=CC2=CC(=C(C#N)C#N)CCC2CC1 (configuration not stated)	4	-231	1	+	17
Cc1ccc(C)c(NC(=S)c2ccc3ccccc3n2)c1	3	1	-10	2	-3
O=Nc1c2cc(-c3ccccc3)[nH]nc-2c2ccccc12	5	7	62*	26	13
COc1ccc(-c2nn(-c3ccccc3)cc2C2CC(c3cccs3)=NN2C(=O)CCC(=O)O)cc1 (configuration not stated)	-1	4	-16	-2	-16
CC(=O)C(=Cc1ccc(C(=O)O)cc1)C(C)=O	0	2	15	9	-4
Cc1cc(C)c(S(=O)(=O)N2CCCC(C(=O)NCc3ccccn3)C2)c(C)c1 (configuration not stated)	0	0	-6	-1	-1
CCCn1c(N)c(C(=O)COC(=O)/C=C/c2ccc(OC(F)F)c(OC)c2)c(=O)[nH]c1=O	-2	0	-4	8	2
O=C(Nc1nccs1)c1cc(-c2ccccn2)nc2c(Cl)cccc12	0	0	-5	27	53*
O=C(CSc1nncs1)Nc1ccc2[nH]c(=O)[nH]c2c1	1	-3	-6	1	66*
O=C1c2ccccc2S(=O)N1c1cccc(F)c1 (configuration not stated)	0	1	.	-3	6
CCOC(=O)Cc1csc(-n2sc3ccccc3c2=O)n1	1	-1	74*	-27	10
COc1cc(NC(=O)C[n+]2ccc(C(=O)c3ccccc3)cc2)cc(OC)c1	-1	-3	2	-3	-46
Cc1cc(C(=O)N/N=C/c2ccc(O)c(O)c2O)c(C)n1-c1ccccc1	56*	12	9	10	8
Oc1ccc(-c2csc(Nc3cccc4ccccc34)n2)cc1O	62*	3	11	18	17
O=C(c1cc(Cl)cc(Cl)c1)N1CCC(=O)N([C@H](COCc2ccccc2)Cc2ccccc2)CC1	3	.	.	.	0
COc1ccc(-c2cc(C(=O)Nc3cc(Br)ccc3O)no2)cc1	69*	29	-15	57*	-1
COC(=O)c1ccc(OCC(=O)Nc2nn(-c3ccccc3)nc2C(N)=O)cc1	-2	-2	2	-27	50*
O=C1NC(=O)/C(=C\c2ccc(O)cc2O)S1	32	1	53*	32	10
CCN1/C(=C/C=C/C=C/C=C/c2sc3ccccc3[n+]2CC)Sc2ccccc21	14	1	21	81*	-37
CCC(CO)Oc1cc(NC(=O)c2ccc(OC)cc2)c2ncn(C(C)C)c2c1 (configuration not stated)	2	-2	3	-12	-1
COC(=O)[C@@]1(Cc2ccc(F)cc2)[C@H]2c3cc(C(=O)N4CCCC4)n(C)c3C[C@H]2CN1C(=O)c1ccccc1	0	.	.	.	-1
Cc1ccc(NC(=O)CN2C(=O)S/C(=C\c3ccc(-c4cccc(C(=O)O)c4C)o3)C2=O)cc1C	82*	68*	92*	53*	11
O=C(O)CCCCCN1C(=O)/C(=C\c2ccc(-c3ccc(Cl)cc3)o2)SC1=S	79*	7	89*	14	70*
COc1ccc(/C=N/NC(=O)c2cc(O)c(O)c(O)c2)cc1Cn1cc([N+](=O)[O-])cn1	62*	5	83*	22	8
